What was measured:
OATP1B1 = target: T1, OATP1B1 (Homo sapiens, UniProt Q9Y6L6); assay: Substrate activity at human OATP1B1 stably expressed in HEK293 cells assessed as ratio of total to passive cellular uptake at 1 uM incubated for 5 mins by LC/MS-MS analysis; assay type: ADME, cell-based; settings: HEK293 cells stably expressing human OATP1B1
T1 sequence (Q9Y6L6 whole entry): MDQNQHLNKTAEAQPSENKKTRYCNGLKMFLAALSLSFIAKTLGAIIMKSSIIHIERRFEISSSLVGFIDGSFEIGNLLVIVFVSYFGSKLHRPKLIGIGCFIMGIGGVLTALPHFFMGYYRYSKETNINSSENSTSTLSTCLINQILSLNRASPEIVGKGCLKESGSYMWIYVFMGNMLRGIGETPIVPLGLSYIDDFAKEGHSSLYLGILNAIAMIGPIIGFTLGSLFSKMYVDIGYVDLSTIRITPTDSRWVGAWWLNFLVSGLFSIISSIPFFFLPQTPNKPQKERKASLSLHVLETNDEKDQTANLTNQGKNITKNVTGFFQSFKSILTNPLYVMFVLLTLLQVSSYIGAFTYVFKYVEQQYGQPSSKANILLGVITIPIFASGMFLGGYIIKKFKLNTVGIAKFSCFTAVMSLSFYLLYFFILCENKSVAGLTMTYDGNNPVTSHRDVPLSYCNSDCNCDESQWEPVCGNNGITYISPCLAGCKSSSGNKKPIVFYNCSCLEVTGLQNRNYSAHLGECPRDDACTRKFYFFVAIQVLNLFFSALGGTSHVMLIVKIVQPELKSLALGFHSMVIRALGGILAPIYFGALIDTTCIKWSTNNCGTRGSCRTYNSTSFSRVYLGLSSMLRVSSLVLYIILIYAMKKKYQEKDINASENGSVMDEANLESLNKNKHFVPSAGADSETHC
Procedure, shortened: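 Transfected versus parental HEK293 cells exposed at 1 µM for 5 min at 37 °C. Ratio is total (transfected) over passive (parental) uptake; >2 denotes substrate.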

[1] = Fraction unbound in monkey plasma by equilibrium dialysis method; assay type: ADME, cell-free, Macaca mulatta; settings: rhesus monkey
Procedure, shortened: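 Fraction unbound in plasma and liver tissue was determined by equilibrium dialysis.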

Cytochrome P450 3A4 = Cytochrome P450 3A4 (Homo sapiens, UniProt P08684); assay: Activation of CYP3A4 in human hepatocytes at 0.5 to 200 uM; assay type: ADME, cell-based, Hepatocyte; settings: dose 0.5-200 µM
Procedure, shortened: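 Individual human hepatocyte lots treated at 0.5–200 µM. Read-out is CYP3A4 enzyme activity.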

[2] = Toxicity in cynomolgus monkey assessed as reduction in platelet count at 3 to 10 mg/kg, po after 14 days; assay type: organism-based, Macaca fascicularis; settings: in vivo, 336 h, dose 3-10 mg/kg, time 14 day
[3] = Inhibition of DNL in po dosed Sprague-Dawley rat assessed as reduction in DNL level in liver pretreated with one hr followed by [14C]-acetate treatment and measured after 1 hr; assay type: functional, organism-based
Procedure, shortened: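 Sprague-Dawley rats given single oral doses of 0.03–300 mg/kg in 0.5% methyl cellulose vehicle, n = 16 per dose. Read-out is incorporation of 14C-acetate into lipids in liver, bone marrow and lung, measured at 2 h post-dose relative to vehicle. Data are mean ± SEM. EC50 is reported with a 95% confidence interval.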

Sequence of Cytochrome P450 3A4 (P08684 whole entry): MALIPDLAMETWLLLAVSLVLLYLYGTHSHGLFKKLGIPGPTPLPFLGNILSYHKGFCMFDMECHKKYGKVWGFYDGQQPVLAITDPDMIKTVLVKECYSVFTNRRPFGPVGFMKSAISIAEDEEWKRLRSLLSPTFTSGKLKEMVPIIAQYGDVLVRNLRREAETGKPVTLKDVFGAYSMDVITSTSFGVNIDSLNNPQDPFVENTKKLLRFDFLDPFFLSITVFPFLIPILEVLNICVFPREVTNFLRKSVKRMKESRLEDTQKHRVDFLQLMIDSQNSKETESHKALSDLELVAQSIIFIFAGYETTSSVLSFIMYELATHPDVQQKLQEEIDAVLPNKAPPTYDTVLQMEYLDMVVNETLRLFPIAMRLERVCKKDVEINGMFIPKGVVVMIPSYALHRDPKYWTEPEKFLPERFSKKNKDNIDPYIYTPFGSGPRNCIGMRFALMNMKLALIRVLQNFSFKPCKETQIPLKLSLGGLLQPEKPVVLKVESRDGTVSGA

uptake ratio at 5 min, 1 µM (OATP1B1) | fraction unbound [1] | Activity (Cytochrome P450 3A4) | EC50 [3] | Compound | Activity [2]
5 | – | – | – | COc1cc(C(=O)N2CCC3(CC2)CC(=O)c2nn(C(C)(C)C)cc2O3)cc(-c2ccc(C(=O)O)cc2)n1 | –
– | 0.00956 | Not Active | 5.4 nM | COc1cc(C(=O)N2CCC3(CC2)CC(=O)c2c(cnn2C(C)C)C3)cc(-c2ccc(C(=O)O)cc2)n1 [CLESACOSTAT] | Non-Toxic

From ChEMBL document CHEMBL4665761, “Optimizing the Benefit/Risk of Acetyl-CoA Carboxylase Inhibitors through Liver Targeting” (J Med Chem, 2020)
